High-throughput results (PubChem BioAssay)
Most compounds without a hit are left out; they make up all but 4.3% or so of the library.
GalR3 antag: human GalR3 antagonism | 360,000 tested, 0.44% active | O60755 | inhibition, % at 3 µM | HEK293 GalR3-CNG cAMP membrane potential fluorescence; galR3 body fused to GalR1 C-terminus | AID 651719;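 active means inhibition above the screen-wide average plus 3 SD, cut at about 13% in these data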;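 further: forskolin and galanin both at EC90 stimulate the cells; cAMP rise reported by CNG channel membrane potential dye signal; 0% = forskolin plus galanin with DMSO and 100% = forskolin alone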
Target sequence (O60755 1-299 limits assumed): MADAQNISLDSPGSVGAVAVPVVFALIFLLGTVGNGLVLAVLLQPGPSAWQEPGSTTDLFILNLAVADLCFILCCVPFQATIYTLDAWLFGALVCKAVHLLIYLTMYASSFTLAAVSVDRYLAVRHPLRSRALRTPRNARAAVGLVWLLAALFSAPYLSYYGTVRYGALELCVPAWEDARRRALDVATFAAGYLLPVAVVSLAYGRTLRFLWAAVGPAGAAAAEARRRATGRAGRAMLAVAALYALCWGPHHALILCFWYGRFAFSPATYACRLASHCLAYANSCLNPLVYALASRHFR
TAAR1 antag: antagonists of human TAAR1; Q96RJ0; CHO RD-HGA16 TAAR1, Fluo-8 calcium fluorescence, antagonist; inhibition, % at 3 µM; 360,000 tested, 1.5% active;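 active means inhibition above a per-plate cutoff, the mean inhibition of test compounds on that plate plus 3 SD, cut at about 49% in these data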;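 further: 0% = DMSO plus EC80 beta-PEA response and 100% = DMSO alone without agonist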
Target sequence (Q96RJ0 whole entry, looked up): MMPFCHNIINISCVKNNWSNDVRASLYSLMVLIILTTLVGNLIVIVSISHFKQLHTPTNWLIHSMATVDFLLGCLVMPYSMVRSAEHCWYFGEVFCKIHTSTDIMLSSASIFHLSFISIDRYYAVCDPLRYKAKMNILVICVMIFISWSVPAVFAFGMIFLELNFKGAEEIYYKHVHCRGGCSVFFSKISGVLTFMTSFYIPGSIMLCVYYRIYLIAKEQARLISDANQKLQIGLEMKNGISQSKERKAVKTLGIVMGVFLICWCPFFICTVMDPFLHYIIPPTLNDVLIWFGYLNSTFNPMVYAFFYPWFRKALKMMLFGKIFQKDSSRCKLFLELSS
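Assay system: RD-HGA16 CHO cells with stable hTAAR1 and Gα16 / Reagent: EC80 β-phenethylamine stimulus / Doses: 3 µM, single point / Timing: dye loading 75 min at 37 °C, then 30 min room temperature / Measured by: Fluo-8 intracellular calcium dye fluorescence, real-time kinetic reads / Controls: vehicle wells and EC80 agonist wells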
OX1R antag-1: OX1R (human) antagonism | OX1R-expressing cells, FRET antagonist read-out | inhibition, % at 6.6 µM | 330,000 tested, 1.8% active; in the data active means inhibition mostly above about 38%, no sharp cut-off; inactive means mostly below about 40%;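 further: 0% = agonist challenge alone and 100% = reference antagonist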
CHO parental Ca: signal in parental CHO cells, OX1R antagonist counter-screen | parental CHO-K1, ATP-induced calcium, Fluo-8 fluorescence | inhibition, % at 5.6 µM | 330,000 tested, 0.63% active;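 active means inhibition above that plate's mean sample inhibition plus 3 SD, cut at about 26% in these data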;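 further: 0% = ATP-challenged DMSO wells and 100% = DMSO wells without ATP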
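Test system: untransfected parental CHO cell line; also added: ATP stimulus; dosing: 5.6 µM, single dose; signal: calcium-sensitive Fluo-8 fluorescence; measure: percent inhibition of ATP-evoked calcium rise, normalized to controls; benchmarks: low control ATP plus DMSO, high control DMSO only; replication: one well per compound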
OX1R antag-2: human HCRTR1 antagonism; O43613; CHO/OX1R cells, Fluo-8 calcium fluorescence, orexin A; inhibition, % at 5 µM; 330,000 tested, 0.43% active;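 active means inhibition above its plate's threshold, mean inhibition of all tested compounds on the plate plus 3 SD, cut at about 37% in these data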;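 further: 0% = orexin A challenge wells and 100% = SB-334867-A antagonist wells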
TAAR1 ag: agonists of human TAAR1. Q96RJ0. CHO RD-HGA16 TAAR1, Fluo-8 calcium fluorescence; vehicle wells 0%, saturating PEA agonist 100%. activation, % at 3 µM. 360,000 tested, 0.99% active;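 active means activation above the mean activation of all test compounds in the run plus 3 SD, cut at about 38% in these data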
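Test system: RD-HGA16 (CHO) cells co-expressing Gα16 and hTAAR1 | Doses: Single dose, 3 µM | Schedule: 17-24 h seeding, 75 min 37 °C dye, 30 min RT | Evaluation: % activation from peak over basal fluorescence ratio, DMSO-to-PEA scaled | Technique: Kinetic Fluo-8 calcium fluorescence | Benchmarks: Low control DMSO, high control PEA (EC100)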
* marks the source's active call; other numbers are inactive results; . = no result given.

SMILES	GalR3 antag	TAAR1 antag	OX1R antag-1	CHO parental Ca	OX1R antag-2	TAAR1 ag
COCC(=O)N[C@H]1CC[C@@H](CC(=O)OC)O[C@@H]1CO	-3	1	.	.	.	1
O=C(COc1ncnc2cc([N+](=O)[O-])ccc12)NC(=O)NC1CCCCC1	-6	-2	19	-13	-7	41*
Cc1c(C(=O)NC(=S)Nc2ccc(NC(=O)c3cccs3)cc2)cccc1[N+](=O)[O-]	-2	68*	62	16	17	9
O=C(NCc1ccccc1)c1ccc(-c2ccccc2F)o1	-9	-16	59*	4	-12	2
CC(C)(C)[C@H]1COC(=O)[C@@H](Cc2ccc(F)cc2)C/C=C\C[C@@H](CC(=O)N[C@@H](CO)Cc2ccccc2)C(=O)N1	-6	58*	62*	-34	43	22
COc1cccc(CN(C)C(=O)c2cc(-c3ccc(F)cc3)nc3ccccc23)c1	.	.	30	-29	-31	.
CC(=O)c1cccc(NC(=O)c2ccc([N+](=O)[O-])o2)c1	-5	-13	57*	-6	-3	0
Cc1cccc(-n2c(=O)c(C#N)cc3c(=O)n4ccccc4nc32)c1	-1	-32	60*	-17	-11	0
Cc1nonc1C(=O)N1CCCC(Nc2ccc(C(C)C)cc2)C1 (stereo not drawn)	-1	-36	26	-13	-13	-2
COc1ccc(OC)c(CNn2c(-c3cccc(C)c3)nc3ccccc3c2=O)c1	-7	17	50*	-26	6	12
CN1OC[C@@H]2CN(C(=O)C3CCCCC3)[C@H](c3ccc(N4CCCCC4)cc3)C[C@@H]21	-7	-12	.	.	.	-1
NC(Cc1ccc(Cl)cc1)c1csc(NC(=O)NCC2CCCCC2)n1 (stereo not drawn)	-9	37	.	.	.	46*
CN1/C(=C\C(=O)COC(=O)c2ccc(O)c(O)c2)C(C)(C)c2ccccc21	-5	26	12	50*	40*	20
Cc1ccc2c(c1)c1c3n2CC(=C2C(=O)OC(C)(C)OC2=O)NC3CCC1 (stereo not drawn)	-1	-6	43*	-12	28	1
COc1cc2ccc(-c3ccc4ccccc4n3)cc2cc1OC	1	58*	.	.	.	10
COc1ccc2c(c1)[nH]c1c(=O)n(Cc3ccco3)cnc12	-1	36	15	-2	-7	47*
COc1ccc(C(=O)N2CCN(CCCc3ccccc3)CC2)cc1OC	-9	-5	4	-4	-25	0
Cc1nc2ccccn2c1-c1csc(Nc2cccc(O)c2)n1	-4	55*	.	.	.	2
COc1c(C(=O)Nc2ccc(Cc3ccncc3)cc2)ccc2ccccc12	4	55*	58	-3	-1	11
Cc1noc(C)c1C(=O)N1CCC1(C)C(=O)NS(=O)(=O)c1ccccc1Cl (stereo not drawn)	0	-10	.	.	.	0
CCOc1ccc(-n2c(-c3ccc(Br)cc3)c[n+]3c2CCCCC3)cc1	18*	2	8	-3	-9	9
COCCCn1c(SCCc2ccccc2)nc2cc(OC)c(OC)cc2c1=N	-4	56*	35	25	21	11
CC(=O)Nc1ccc(NC(=O)CSC2=NS(=O)(=O)c3cc(Cl)ccc3N2)cc1	-1	-6	21	-6	-6	0
COc1ccc(C(=O)/C=C/Nc2ccc(S(=O)(=O)Nc3cccc(C(C)=O)c3)cc2)cc1	-8	56*	71*	36*	47*	3
CCCC1(c2ccccc2)NC(=O)N(CC(=O)Nc2cc(C)ccc2OC)C1=O (stereo not drawn)	-9	-6	11	-12	-8	26
SMILES	GalR3 antag	TAAR1 antag	OX1R antag-1	CHO parental Ca	OX1R antag-2	TAAR1 ag
O=C(Nc1cccc([N+](=O)[O-])c1)c1ccccc1	7	4	16	-4	-10	0
COc1ccc(C(C(=O)NCc2ccccc2)N(Cc2ccco2)C(=O)c2cnccn2)cc1 (stereo not drawn)	-6	53*	23	0	-18	15
CCN(C[C@H]1N[C@@](CC)(C(=O)OC)[C@H]2C(=O)N(Cc3ccccc3)C(=O)[C@@H]12)C(=O)c1ccc(C(C)(C)C)cc1	-7	54*	18	-30	-21	13
O=C1OC(CN2CCOCC2)CN1N=Cc1ccc([N+](=O)[O-])o1 (stereo not drawn)	-2	-22	60*	0	-2	1
Cn1c(=O)c2cc(NC(=O)NCc3ccc(Cl)cc3Cl)ccc2n1Cc1ccc(F)cc1	-2	3	.	.	.	0
CCOc1ccc(CCNC(=O)c2c(C)noc2C)cc1OCC	1	-3	2	-17	-32	1
O=C(O)c1cc2ccccc2c2c1C(=O)c1ccccc1-2	0	-11	.	.	.	1
O=C(CSc1cccc2cccnc12)Nc1cc(C(=O)O)cc(C(=O)O)c1	-11	-1	13	-2	-2	1
Cc1cc2ccccn2c1C(=O)c1ccncc1	-2	-14	32*	3	1	2
CC(=Nc1ccccc1)C1=C(O)C(Cc2ccccc2)NC1=O (stereo not drawn)	0	1	.	.	.	0
CCN(CC)S(=O)(=O)c1ccc(N2CCOCC2)c(NC(=O)c2cccc3c(=O)c(C)c(-c4ccccc4)oc23)c1	-4	54*	11	-8	-28	9
COc1cc(CCN(C(=O)c2cc3ccccc3[nH]2)C(c2ccccn2)c2nc3ccccc3[nH]2)cc(OC)c1 (stereo not drawn)	-4	16	.	.	.	3
O=C(N/N=C/c1ccc(F)cc1)c1cccc(NC(=O)c2ccccc2Cl)c1	-9	54*	22	-12	-30	22
CCC(C)(C)c1ccc(OCC(=O)Nc2ccncc2)cc1	-3	44	18	76*	78*	11
C[C@H]1CN([C@@H](C)CO)C(=O)CCCn2cc(nn2)CO[C@@H]1CN(C)C(=O)NC1CCCCC1	-5	-8	.	.	.	2
O=C(Nc1ccc(N2CCN(C(=O)c3ccco3)CC2)cc1)c1ccc2c(c1)OCO2	-5	12	7	-17	-20	8
Cc1cc(/C=C2\SC(=S)NC2=O)cc(C)c1O	-8	-8	46*	3	-4	-1
CCOC(=O)C1(Cc2cccc(OC)c2)CCCN(C(=O)c2cc(C)on2)C1 (stereo not drawn)	2	0	22	-8	-18	-1
O=C(CSc1ncccn1)NCCC1=CCCCC1	-4	-27	9	-7	-22	0
O=C(NCCCc1ccccc1)C(=O)NCC1OCCN1S(=O)(=O)c1cc(F)ccc1F (stereo not drawn)	-1	-2	10	-14	-6	1
N#Cc1cccc(NC(=O)c2cc(C3CCCCN3C(=O)c3ccccn3)on2)c1 (stereo not drawn)	-7	16	.	.	.	2
C[C@H](c1ccccc1)N1C[C@@H](COCc2ccccc2)Oc2cccc(N3CCCC3)c2S1(=O)=O	-6	13	.	.	.	0
